# ChEMBL document CHEMBL2177000, “Pharmacokinetic optimization of class-selective histone deacetylase inhibitors and identification of associated candidate predictive biomarkers of hepatocellular carcinoma tumor response” (J Med Chem, 2012)
# Experiments:
# [1] = Clearance in human liver microsomes at 1 uM incubated for 10 mins by LC-MS/MS method; type: ADME, Microsome
# In short: (§1)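 Liver microsomes (human or mouse, 0.5 mg/mL) in 100 mM potassium phosphate pH 7.4 with 1 μM compound, prewarmed 10 min at 37 °C, started with NADPH (10 mM); stopped at 0, 3, 6, 9, 15, 30 min with ice-cold methanol containing tolbutamide internal standard; LC-MS/MS. Hepatic clearance (mL/min/kg) calculated from intrinsic clearance.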
# [2] = Clearance in Sprague-Dawley rat at 10 mg/kg, po or 2 mg/kg, iv by LC-MS/MS method; type: ADME, organism-based; settings: in vivo
# In short: (§2)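 Male Sprague−Dawley rats (250 ± 20 g; N = 3); iv bolus 2 mg/kg in 5% DMSO/40% PEG400/55% saline and/or gavage 10 mg/kg in 0.445% microcrystalline cellulose microsuspension; plasma from heparinized blood at eight (po) or nine (iv) time points, LC-MS/MS, noncompartmental analysis.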
# [3] = Oral bioavailability in Sprague-Dawley rat at 10 mg/kg by LC-MS/MS method; type: ADME, organism-based; settings: in vivo
# In short: (§3)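 Single-dose PK: iv bolus 2 mg/kg in 5% DMSO/40% PEG400/55% saline and/or oral gavage 10 mg/kg as 0.445% microcrystalline cellulose microsuspension; BALB/C nude mice (15−20 g, N = 16 per arm) or male Sprague−Dawley rats (250 ± 20 g, N = 3). Blood at eight (po) or nine (iv) time points into sodium heparin, plasma by LC-MS/MS, noncompartmental analysis.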
# [4] = AUC in Sprague-Dawley rat at 10 mg/kg, po or 2 mg/kg, iv by LC-MS/MS method; type: ADME, organism-based; settings: plasma; in short: as §2
# [5] = Tmax in Sprague-Dawley rat at 10 mg/kg, po or 2 mg/kg, iv by LC-MS/MS method; type: ADME, organism-based; settings: in vivo; in short: as §3
# [6] = target: Histone deacetylase (Homo sapiens) (UniProt Q13547+O15379+Q9UBN7+Q92769+Q9UQL6+Q8WUI4+Q9BY41+Q96DB2+P56524+Q9UKV0+Q969S8); assay: Inhibition of Class 1 histone deacetylase in human HeLa cells assessed as induction in p21 protein expression at 3 uM incubated for 16 hrs by luciferase reporter gene assay relative to HDAC inhibitor entinostat; type: cell-based; parameters: scale not given: the % may be the effect or the level left
# [7] = Cmax in Sprague-Dawley rat at 10 mg/kg, po or 2 mg/kg, iv by LC-MS/MS method; type: ADME, organism-based; settings: in vivo; in short: as §2
# [8] = Clearance in mouse liver microsomes at 1 uM incubated for 10 mins by LC-MS/MS method; type: ADME, Microsome; in short: as §1
# [9] = Volume of distribution at steady state in Sprague-Dawley rat at 10 mg/kg, po or 2 mg/kg, iv by LC-MS/MS method; type: ADME, organism-based; settings: in vivo, read-out: Vdss; in short: as §3
# [10] = test system: Mus musculus; assay: Cmax in BALB/C mouse at 10 mg/kg, po or 2 mg/kg, iv by LC-MS/MS method; type: ADME, organism-based; settings: in vivo
# In short: (§4)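 Female-unspecified BALB/C nude mice (15−20 g, N = 16 per arm); iv bolus 2 mg/kg in 5% DMSO/40% PEG400/55% saline and/or oral gavage 10 mg/kg as 0.445% microcrystalline cellulose microsuspension. Blood sampled at nine (iv) or eight (po) time points into sodium heparin tubes; plasma by LC-MS/MS; noncompartmental analysis.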
# [11] = test system: Mus musculus; assay: Oral bioavailability in BALB/C mouse at 10 mg/kg by LC-MS/MS method; type: ADME, organism-based; settings: in vivo
# In short: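 Bioavailability from single-dose iv (2 mg/kg, 5% DMSO/40% PEG400/55% saline) and oral gavage (10 mg/kg, 0.445% microcrystalline cellulose microsuspension) studies in BALB/C nude mice (N = 16 per arm); plasma at eight (po) or nine (iv) time points, LC-MS/MS, noncompartmental analysis.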
# [12] = Clearance in BALB/C mouse at 10 mg/kg, po or 2 mg/kg, iv by LC-MS/MS method; type: ADME, organism-based; settings: in vivo; in short: as §4
# [13] = test system: Mus musculus; assay: Tmax in BALB/C mouse at 10 mg/kg, po or 2 mg/kg, iv by LC-MS/MS method; type: ADME, organism-based; settings: in vivo; in short: as §3
# [14] = test system: Mus musculus; assay: AUC in BALB/C mouse at 10 mg/kg, po or 2 mg/kg, iv by LC-MS/MS method; type: ADME, organism-based, Plasma; settings: in vivo; in short: as §4
# [15] = test system: Mus musculus; assay: Half life in BALB/C mouse at 10 mg/kg, po or 2 mg/kg, iv by LC-MS/MS method; type: ADME, organism-based; settings: in vivo; in short: as §4
structure (smiles),measurement,setting,value
CN1C[C@H](C(=O)Nc2ccc(Cl)cc2)[C@@H](c2ccc(/C=C/C(=O)Nc3ccccc3N)nn2)C1 (racemic),CLhep predicted at 1 µM,[1],12 mL/min/kg
same,clearance,[2],120 mL/min/kg
same,bioavailability,[3],9%
same,AUC,[4],116 ng·h/mL
same,Tmax,[5],4 h
same,Activity,[6],> 300%
same,Cmax,[7],33 ng/mL
same,CLhep predicted at 1 µM,[8],41 mL/min/kg
same,Vd,[9],19 L
CN1C[C@H](C(=O)Nc2ccc(Cl)cc2)[C@@H](c2ccc(/C=C/C(=O)Nc3ccccc3N)cc2)C1 (racemic),Cmax,[10],324 ng/mL
same,F,[11],75%
same,clearance,[12],39 mL/min/kg
same,CLhep predicted at 1 µM,[1],5 mL/min/kg
same,Tmax,[13],1 h
same,AUC,[14],2946 ng·h/mL
same,t1/2,[15],14 h
same,CLhep predicted at 1 µM,[8],35 mL/min/kg
